Compound activity from PubChem BioAssay.
The list is not random: actives were taken first. Their share in the collection is about 1.4%.
PAD4 FP inh: blocks human protein arginine deiminase 4; hit rate 0.41% among 330,000; inhibition, % at 6.36 µM; recombinant PAD4, RCA probe fluorescence polarization;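 active = percent inhibition above a cutoff equal to the mean of all tested compounds plus 3 SD, cut at about 15% in these data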;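 also: 0% = PAD4 with RCA probe and DMSO and 100% = probe without PAD4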
Fh CTSL1 inh: blocks F. hepatica cathepsin L1 in PFM18AAP counter-screen; recombinant F. hepatica cathepsin L1, Z-Leu-Arg-MCA fluorescence; inhibition, % at 5.96 µM; hit rate 0.49% among 300,000;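 active = inhibition above the mean of all tested compounds plus 3 SD, set per screening campaign, cut at about 17% in these data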;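 also: 0% = plate median of test compound wells and 100% = 1 µM Z-Phe-Ala-diazomethylketone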
TDP2 inh: blocks human TDP2 phosphodiesterase activity. O95551. AID 720702. recombinant TDP2, T5PNP hydrolysis, p-nitrophenol absorbance 415 nm. hit rate 0.34% among 370,000. inhibition, % at 12.8 µM;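 active = inhibition above the mean of all tested compounds plus 3 SD, set per campaign, cut at about 25% in these data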;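 also: 0% = DMSO with enzyme and 100% = buffer with substrate but no TDP2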
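Material: recombinant human TDP2; quantity: TDP2 enzyme at 120 nM final; medium: Tris-HCl pH 7.5 with MgCl2; compound: single concentration, 12.8 µM nominal, with 1% DMSO; incubation: 2 h enzyme incubation at 37 °C; signal: epi absorbance; measure: percent inhibition; benchmarks: high control without enzyme, low control DMSO plus TDP2; repeats: singlicate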
GSTO1 counter: blocks human GSTO1 in RBBP9 counter-screen | P78417 | recombinant GSTO1, activity-based probe fluorescence polarization | inhibition, % at 5.96 µM | hit rate 1.1% among 300,000 | AID 1974;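 active = inhibition above the campaign mean inhibition plus 3 SD, cut at about 35% in these data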;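 also: 0% = GSTO1-1 with DMSO and 100% = wells lacking GSTO1-1 enzyme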
PAD4 confirm: PAD4 (human) inhibition, confirmed; shares compounds with PAD4 FP inh; recombinant PAD4, RCA probe fluorescence polarization; inhibition, % at 6.36 µM; hit rate 28% among 1,200; AID 488796;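 active = mean inhibition across replicates above the hit cutoff set by the earlier primary screen, cut at about 15% in these data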;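 also: inhibitors block active-site labeling by the probe so polarization falls; 0% = PAD4 with probe and DMSO and 100% = probe without PAD4 enzyme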
Starred values were filed as active, the others as inactive; . = no result given.

SMILES	PAD4 FP inh	Fh CTSL1 inh	TDP2 inh	GSTO1 counter	PAD4 confirm
COc1ccc(OCCCC(=O)N2CCN(S(=O)(=O)c3cccc(F)c3)CC2)cc1	33*	1	3	3	-8
O=C(Nc1ccc(Nc2ccccc2)cc1)c1ccccc1	46*	-1	-9	3	0
COc1ccc(C2Nc3cccc4cccc(c34)N2)cc1Br	-5	-6	6	32	.
C=CCn1c(SCC(=O)N2CCCC2=O)nc2sc(CC)cc2c1=O	33*	.	5	.	-3
CC1Cc2ccccc2N1C(=O)CSc1nn2c(=O)c(C(C)(C)C)nnc2s1 (stereo unspecified)	15*	5	1	5	8
O=C1CSC2=NCN(c3ccc4c(c3)OCO4)CN12	0	0	15	11	.
COc1cc(OC)c(OC)cc1/C=N/NC(=O)c1ccc2nc[nH]c2c1	16*	1	-8	-10	1
COc1cc(-c2nc(C(=O)NC3CCCCC3)cc3c2[nH]c2ccccc23)cc(OC)c1OC	16*	-5	-7	-18	16*
C[C@H](O)[C@@H]1CN2CCc3ccc(N4CCOCC4)cc3[C@@H]2C[C@@H]1N(C)C(=S)NCCc1ccccc1	.	.	0	.	.
CC(C)(C)c1ccc(Cn2nnc3c(=O)[nH]c(C4CCN(C(=O)Cc5cccs5)CC4)nc32)cc1	37*	2	-4	9	-6
CCN(CC)CCN(C(=O)c1ccc2ncsc2c1)c1nc2cc3c(cc2s1)OCO3	22*	2	4	-3	5
CC1CN(c2ccc(NC(=S)Nc3ccc(N4CC(C)OC(C)C4)cc3)cc2)CC(C)O1 (stereo unspecified)	20*	-3	5	12	7
CC(C)C[C@H]1COc2c(Cl)cccc2S(=O)(=O)N1	.	.	4	.	.
Cc1ccccc1CN1CCCCC(NC(=O)C2CCC2)C1=O (stereo unspecified)	.	.	-3	.	.
COCC(=O)Nc1cc(Cl)ccc1C	0	1	-11	4	.
Cc1nn(-c2cc(N3CCCCC3)ccc2N)c(=O)c2ccccc12	2	1	4	8	.
COc1cccc(N2CCN(C(=O)CSc3nc4ncccc4[nH]3)CC2)c1	.	.	0	.	.
CCc1cc[n+](-c2nc3ccccc3nc2[N-]S(=O)(=O)c2ccc(Br)s2)cc1	-1	-1	1	0	.
CCCCCCCCN1C(=O)[C@@H](CC(=O)NCc2cccc3ccccc23)C[C@@]2(C(=O)OC)C1=C[C@H](COCc1ccccc1)O[C@@H]2C	.	.	1	.	.
CCNc1nc(NC(C)C)nc(N(C#N)C(C)C(=O)N(C)C)n1 (stereo unspecified)	-2	-4	-8	-8	.
COc1ccc(N2C(=O)CSC23C(=O)Nc2ccccc23)cc1 (stereo unspecified)	16*	-1	2	-3	14
O=C(O)c1cc(N=Nc2c(O)ccc3ccccc23)cc(C(=O)O)c1	.	.	-1	.	.
C=CCN(C(=O)c1csnn1)C(C(=O)NCc1ccc(F)cc1)c1ccc(F)cc1 (stereo unspecified)	15*	-2	10	0	-7
CCCc1c(C(=O)N/N=C/c2ccc(OC)c(OCc3ccccc3)c2)nnn1-c1nonc1N	7	1	0	1	.
COC(=O)c1cc2c(c3c4cc(OC)ccc4n(S(=O)(=O)c4ccc(F)cc4)c13)C(=O)N(CC(C)C)C2	.	.	-2	.	.
SMILES	PAD4 FP inh	Fh CTSL1 inh	TDP2 inh	GSTO1 counter	PAD4 confirm
O=C1c2cccc3c(O)ccc(c23)C(=O)N1Cc1ccccc1	40*	2	-3	9	50*
Cn1c(/C(C#N)=C/c2ccc(-c3ccc(S(N)(=O)=O)cc3)o2)nc2ccccc21	28*	4	-10	-13	21*
Fc1ccccc1C1CC(c2ccco2)=Nc2ccccc2S1 (stereo unspecified)	19*	0	-19	-1	4
COc1cc2ccccc2cc1C(=O)NC1CCC(C)CC1 (stereo unspecified)	16*	.	6	.	4
Cc1ccc2c(c1)cc(CN(Cc1cccs1)C(=O)c1ccco1)c1nnnn12	30*	-2	-1	4	0
O=C(NCC1CCCCC1)c1ccc2nc([C@@H]3O[C@H](CO)[C@H](O)[C@H](O)[C@H]3O)[nH]c2c1	.	.	5	.	.
CC(=O)c1cccc(NC(=S)NC2CCCCC2)c1	33*	2	1	24	7
COc1cc2ccccc2cc1C(=O)NC1CCCC1	2	.	-6	.	.
